Test results published in ChEMBL document CHEMBL1817648, “Synthesis and in vitro antibacterial activity of a series of novel gatifloxacin derivatives” (Eur J Med Chem, 2011).
Converted amounts (≈) assume the structure as drawn.

Tests used:
[1] = Cytotoxicity against african green monkey Vero cells after 72 hrs by MTT assay; format: cell-based; conditions: chlorocebus sabaeus
How it was run: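 Vero cells were kept in Minimum Essential Medium with Earle's salts plus 10% fetal bovine serum at 37 °C under 5% CO₂. Cells were seeded at 1 × 10⁴ per well and allowed to recover 24 h. Medium was then replaced with assay medium containing compound or no drug, and cells were exposed for 72 h. CC₅₀ is the 50% cellular cytotoxic concentration.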

Staphylococcus aureus [2] = experiment: Antibacterial activity against Staphylococcus aureus ATCC 25923 after 18 to 24 hrs by NCCLS M100-S11 two fold serial dilution method; format: functional; conditions: ATCC25923
Staphylococcus aureus [3] = experiment: Antibacterial activity against methicillin-resistant Staphylococcus aureus 08-1 after 18 to 24 hrs by NCCLS M100-S11 two fold serial dilution method; format: functional
How it was run: (§1)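 Two-fold serial dilution in agar medium. MIC read as the lowest concentration giving complete inhibition of bacterial growth after incubation at 35 °C for 18–24 h.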

Staphylococcus aureus [4] = experiment: Antibacterial activity against methicillin-sensitive Staphylococcus aureus 08-1 after 18 to 24 hrs by NCCLS M100-S11 two fold serial dilution method; format: functional
[5] = tested on: Staphylococcus epidermidis; experiment: Antibacterial activity against methicillin-resistant Staphylococcus epidermidis 09-4 after 18 to 24 hrs by NCCLS M100-S11 two fold serial dilution method; format: functional; how it was run: as §1
[6] = tested on: Staphylococcus epidermidis; experiment: Antibacterial activity against methicillin-sensitive Staphylococcus epidermidis 09-3 after 18 to 24 hrs by NCCLS M100-S11 two fold serial dilution method; format: functional; how it was run: as §1
[7] = tested on: Staphylococcus epidermidis; experiment: Antibacterial activity against methicillin-sensitive Staphylococcus epidermidis 09-6 after 18 to 24 hrs by NCCLS M100-S11 two fold serial dilution method; format: functional; how it was run: as §1
Streptococcus pneumoniae [8] = experiment: Antibacterial activity against Streptococcus pneumoniae 08-2 after 18 to 24 hrs by NCCLS M100-S11 two fold serial dilution method; format: functional
Streptococcus pneumoniae [9] = experiment: Antibacterial activity against Streptococcus pneumoniae 08-4 after 18 to 24 hrs by NCCLS M100-S11 two fold serial dilution method; format: functional
Enterococcus faecium [10] = experiment: Antibacterial activity against Enterococcus faecium 08-2 after 18 to 24 hrs by NCCLS M100-S11 two fold serial dilution method; format: functional
Enterococcus faecium [11] = experiment: Antibacterial activity against Enterococcus faecium 08-7 after 18 to 24 hrs by NCCLS M100-S11 two fold serial dilution method; format: functional
Enterococcus faecalis [12] = experiment: Antibacterial activity against Enterococcus faecalis 08-10 after 18 to 24 hrs by NCCLS M100-S11 two fold serial dilution method; format: functional
Enterococcus faecalis [13] = experiment: Antibacterial activity against Enterococcus faecalis 08-12 after 18 to 24 hrs by NCCLS M100-S11 two fold serial dilution method; format: functional
Escherichia coli [14] = experiment: Antibacterial activity against Escherichia coli ATCC 25922 after 18 to 24 hrs by NCCLS M100-S11 two fold serial dilution method; format: functional; conditions: ATCC25922
Escherichia coli [15] = experiment: Antibacterial activity against Escherichia coli 08-21 after 18 to 24 hrs by NCCLS M100-S11 two fold serial dilution method; format: functional
Escherichia coli [16] = experiment: Antibacterial activity against Escherichia coli 08-22 after 18 to 24 hrs by NCCLS M100-S11 two fold serial dilution method; format: functional
Klebsiella pneumoniae [17] = experiment: Antibacterial activity against Klebsiella pneumoniae 09-22 after 18 to 24 hrs by NCCLS M100-S11 two fold serial dilution method; format: functional
Pseudomonas aeruginosa [18] = experiment: Antibacterial activity against Pseudomonas aeruginosa ATCC 27853 after 18 to 24 hrs by NCCLS M100-S11 two fold serial dilution method; format: functional
Pseudomonas aeruginosa [19] = experiment: Antibacterial activity against Pseudomonas aeruginosa 09-32 after 18 to 24 hrs by NCCLS M100-S11 two fold serial dilution method; format: functional
Pseudomonas aeruginosa [20] = experiment: Antibacterial activity against Pseudomonas aeruginosa 09-33 after 18 to 24 hrs by NCCLS M100-S11 two fold serial dilution method; format: functional
Pseudomonas aeruginosa [21] = experiment: Antibacterial activity against Pseudomonas aeruginosa 09-34 after 18 to 24 hrs by NCCLS M100-S11 two fold serial dilution method; format: functional
Klebsiella pneumoniae [22] = experiment: Antibacterial activity against Klebsiella pneumoniae 09-23 after 18 to 24 hrs by NCCLS M100-S11 two fold serial dilution method; format: functional

Row | SMILES | CC50 at 72 h [1] [µg/mL] | MIC (Staphylococcus aureus [2]) [µg/mL] | MIC (Staphylococcus aureus [3]) [µg/mL] | MIC (Staphylococcus aureus [4]) [µg/mL] | MIC [5] [µg/mL] | MIC [6] [µg/mL] | MIC [7] [µg/mL] | MIC (Streptococcus pneumoniae [8]) [µg/mL] | MIC (Streptococcus pneumoniae [9]) [µg/mL] | MIC (Enterococcus faecium [10]) [µg/mL] | MIC (Enterococcus faecium [11]) [µg/mL] | MIC (Enterococcus faecalis [12]) [µg/mL] | MIC (Enterococcus faecalis [13]) [µg/mL] | MIC (Escherichia coli [14]) [µg/mL] | MIC (Escherichia coli [15]) [µg/mL] | MIC (Escherichia coli [16]) [µg/mL] | MIC (Klebsiella pneumoniae [17]) [µg/mL] | MIC (Pseudomonas aeruginosa [18]) [µg/mL] | MIC (Pseudomonas aeruginosa [19]) [µg/mL] | MIC (Pseudomonas aeruginosa [20]) [µg/mL] | also measured
1 | COC(=O)CCN1CCN(c2c(F)cc3c(=O)c(C(=O)O)cn(C4CC4)c3c2OC)CC1C (configuration not stated) | > 1000 | 8 (≈ 17.3 µM) | 4 (≈ 8.67 µM) | 4 (≈ 8.67 µM) | > 128 | > 128 | > 128 | > 128 | > 128 | > 128 | > 128 | > 128 | > 128 | > 128 | > 128 | > 128 | > 128 | > 128 | > 128 | > 128 | MIC (Pseudomonas aeruginosa [21]): > 128 µg/mL; MIC (Klebsiella pneumoniae [22]): > 128 µg/mL
2 | CCOC(=O)CN1CCN(c2c(F)cc3c(=O)c(C(=O)O)cn(C4CC4)c3c2OC)CC1C (configuration not stated) | 1000 (≈ 2170 µM) | 4 (≈ 8.67 µM) | > 128 | 4 (≈ 8.67 µM) | 4 (≈ 8.67 µM) | 4 (≈ 8.67 µM) | 4 (≈ 8.67 µM) | > 128 | 4 (≈ 8.67 µM) | > 128 | > 128 | > 128 | > 128 | 128 (≈ 277 µM) | > 128 | > 128 | > 128 | 128 (≈ 277 µM) | > 128 | > 128 | MIC (Pseudomonas aeruginosa [21]): > 128 µg/mL; MIC (Klebsiella pneumoniae [22]): > 128 µg/mL
3 | COc1c(N2CCN(CC(C)=O)C(C)C2)c(F)cc2c(=O)c(C(=O)O)cn(C3CC3)c12 (configuration not stated) | 500 (≈ 1160 µM) | 0.25 (≈ 0.579 µM) | 16 (≈ 37.1 µM) | 1 (≈ 2.32 µM) | 2 (≈ 4.64 µM) | 0.25 (≈ 0.579 µM) | 0.25 (≈ 0.579 µM) | 32 (≈ 74.2 µM) | 2 (≈ 4.64 µM) | 32 (≈ 74.2 µM) | 32 (≈ 74.2 µM) | 32 (≈ 74.2 µM) | 128 (≈ 297 µM) | 8 (≈ 18.5 µM) | 128 (≈ 297 µM) | 32 (≈ 74.2 µM) | 16 (≈ 37.1 µM) | 8 (≈ 18.5 µM) | 2 (≈ 4.64 µM) | 128 (≈ 297 µM) | MIC (Pseudomonas aeruginosa [21]): 16 µg/mL (≈ 37.1 µM); MIC (Klebsiella pneumoniae [22]): 2 µg/mL (≈ 4.64 µM)
4 | COc1c(N2CCN(CCC(C)=O)C(C)C2)c(F)cc2c(=O)c(C(=O)O)cn(C3CC3)c12 (configuration not stated) | 9.84 (≈ 22.1 µM) | 0.06 (≈ 0.135 µM) | 0.5 (≈ 1.12 µM) | 0.25 (≈ 0.561 µM) | 0.25 (≈ 0.561 µM) | 0.25 (≈ 0.561 µM) | 0.25 (≈ 0.561 µM) | 4 (≈ 8.98 µM) | 0.25 (≈ 0.561 µM) | 4 (≈ 8.98 µM) | 4 (≈ 8.98 µM) | 4 (≈ 8.98 µM) | 4 (≈ 8.98 µM) | 0.5 (≈ 1.12 µM) | 4 (≈ 8.98 µM) | 0.5 (≈ 1.12 µM) | 0.5 (≈ 1.12 µM) | 1 (≈ 2.24 µM) | 0.25 (≈ 0.561 µM) | 4 (≈ 8.98 µM) | MIC (Pseudomonas aeruginosa [21]): 0.5 µg/mL (≈ 1.12 µM); MIC (Klebsiella pneumoniae [22]): 0.5 µg/mL (≈ 1.12 µM)
5 | CO/N=C(\C)CN1CCN(c2c(F)cc3c(=O)c(C(=O)O)cn(C4CC4)c3c2OC)CC1C (configuration not stated) | 49.6 (≈ 108 µM) | 0.5 (≈ 1.09 µM) | > 128 | 0.25 (≈ 0.543 µM) | 0.5 (≈ 1.09 µM) | 0.5 (≈ 1.09 µM) | 4 (≈ 8.69 µM) | 64 (≈ 139 µM) | 2 (≈ 4.34 µM) | > 128 | > 128 | > 128 | > 128 | 64 (≈ 139 µM) | > 128 | > 128 | > 128 | 32 (≈ 69.5 µM) | 64 (≈ 139 µM) | > 128 | MIC (Pseudomonas aeruginosa [21]): > 128 µg/mL; MIC (Klebsiella pneumoniae [22]): > 128 µg/mL
6 | CCO/N=C(\C)CN1CCN(c2c(F)cc3c(=O)c(C(=O)O)cn(C4CC4)c3c2OC)CC1C (configuration not stated) | 31.2 (≈ 65.9 µM) | 0.125 (≈ 0.263 µM) | 0.25 (≈ 0.527 µM) | 0.25 (≈ 0.527 µM) | 0.25 (≈ 0.527 µM) | 0.25 (≈ 0.527 µM) | 0.25 (≈ 0.527 µM) | > 128 | 2 (≈ 4.21 µM) | > 128 | > 128 | > 128 | > 128 | 128 (≈ 270 µM) | > 128 | > 128 | > 128 | > 128 | > 128 | > 128 | MIC (Pseudomonas aeruginosa [21]): > 128 µg/mL; MIC (Klebsiella pneumoniae [22]): > 128 µg/mL
